Results reported in ChEMBL document CHEMBL1153177, “Exploring SAR features in diverse library of 4-cyanomethyl-pyrazole-3-carboxamides suitable for further elaborations as CB1 antagonists” (Bioorg Med Chem Lett, 2010).
pIC50: −log10 of the molar value.

Key:
Cannabinoid receptor 1 [1] = biological target: T1, Cannabinoid receptor 1 (Homo sapiens, UniProt P21554); assay type: functional, cell-based, CHO-K1
Cannabinoid receptor 1 [2] = biological target: T1, Cannabinoid receptor 1; test: Inverse agonist activity at human recombinant CB1 receptor expressed in CHO-K1 cells assessed as stimulation of GTPgammaS binding; assay type: functional, cell-based
Summary of the method: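 Membranes came from CHO-K1 cells stably transfected with recombinant human CB1. Efficacy above 100% was taken as inverse agonist activity. IC50 values are the mean of at least two determinations.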

[3] = Octanol-water partition coefficient, log D of the compound; assay type: physicochemical

T1 sequence (P21554 whole entry): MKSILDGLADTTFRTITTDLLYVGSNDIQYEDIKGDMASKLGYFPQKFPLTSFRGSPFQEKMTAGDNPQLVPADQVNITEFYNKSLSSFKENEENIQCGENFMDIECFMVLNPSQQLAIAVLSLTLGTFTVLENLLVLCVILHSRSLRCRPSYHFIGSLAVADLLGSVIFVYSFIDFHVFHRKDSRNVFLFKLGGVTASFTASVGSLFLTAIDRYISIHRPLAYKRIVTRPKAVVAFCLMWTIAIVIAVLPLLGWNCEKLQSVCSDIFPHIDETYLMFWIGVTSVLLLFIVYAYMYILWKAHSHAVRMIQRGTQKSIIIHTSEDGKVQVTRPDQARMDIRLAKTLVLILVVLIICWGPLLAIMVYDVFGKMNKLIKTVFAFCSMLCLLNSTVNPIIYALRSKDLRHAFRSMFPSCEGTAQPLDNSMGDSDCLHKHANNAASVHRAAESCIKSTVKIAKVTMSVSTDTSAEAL

SMILES | pIC50 (Cannabinoid receptor 1 [1]) | pIC50 (Cannabinoid receptor 1 [2]) | logD [3]
COC(=O)c1ccccc1C1CCN(C(=O)c2nn(-c3ccccc3Cl)c(-c3ccc(Cl)cc3)c2CC#N)CC1 | 8.66 | – | –
N#CCc1c(C(=O)N2CCN(c3ccccc3)CC2)nn(-c2ccccc2Cl)c1-c1ccc(Cl)cc1 | 7.89 | – | –
N#CCc1c(C(=O)NC2CCc3ccccc32)nn(-c2ccccc2Cl)c1-c1ccc(Cl)cc1 (stereo not drawn) | 9.39 | – | –
CC(=O)C1CCN(C(=O)c2nn(-c3ccccc3Cl)c(-c3ccc(Cl)cc3)c2CC#N)CC1 | 6.70 | – | –
N#CCc1c(C(=O)N2Cc3ccc(F)cc3C2)nn(-c2ccccc2Cl)c1-c1ccc(Cl)cc1 | 8.24 | – | –
CS(=O)(=O)C1CCN(C(=O)c2nn(-c3ccccc3Cl)c(-c3ccc(Cl)cc3)c2CC#N)CC1 | 7.77 | – | –
CN(Cc1ccc(F)cc1)C(=O)c1nn(-c2ccccc2Cl)c(-c2ccc(Cl)cc2)c1CC#N | 8.25 | – | 4.2
N#CCc1c(C(=O)N2CC[C@@H](OCc3ccc(F)cc3)C2)nn(-c2ccccc2Cl)c1-c1ccc(Cl)cc1 | 7.70 | – | –
COC(=O)C(NC(=O)c1nn(-c2ccccc2Cl)c(-c2ccc(Cl)cc2)c1CC#N)C(C)C (stereo not drawn) | 8.14 | – | –
N#CCc1c(C(=O)N[C@@H]2C[C@H]3CC[C@@H]2C3)nn(-c2ccccc2Cl)c1-c1ccc(Cl)cc1 | 8.66 | – | –
N#CCc1c(C(=O)N2CCC(c3ccc(F)cc3)C2)nn(-c2ccccc2Cl)c1-c1ccc(Cl)cc1 (stereo not drawn) | 8.04 | – | –
N#CCc1c(C(=O)N2CCC(O)(Cc3ccccc3)CC2)nn(-c2ccccc2Cl)c1-c1ccc(Cl)cc1 | 8.47 | – | –
N#CCc1c(C(=O)N2CCc3ccc(C(F)(F)F)cc3C2)nn(-c2ccccc2Cl)c1-c1ccc(Cl)cc1 | 8.68 | – | –
N#CCc1c(C(=O)N2CCC(O)(c3ccc(F)cc3)CC2)nn(-c2ccccc2Cl)c1-c1ccc(Cl)cc1 | 8.52 | – | –
N#CCc1c(C(=O)NC2CCCCCC2)nn(-c2ccccc2Cl)c1-c1ccc(Cl)cc1 | 9.31 | – | –
N#CCc1c(C(=O)N[C@@H]2c3ccccc3C[C@@H]2O)nn(-c2ccccc2Cl)c1-c1ccc(Cl)cc1 (single isomer, unassigned) | 8.11 | – | –
N#CCc1c(C(=O)N2CCCC2c2ccc(F)cc2)nn(-c2ccccc2Cl)c1-c1ccc(Cl)cc1 (stereo not drawn) | 7.57 | – | –
N#CCc1c(C(=O)N2CCCCC2c2ccc(F)cc2)nn(-c2ccccc2Cl)c1-c1ccc(Cl)cc1 (stereo not drawn) | 7.64 | – | –
N#CCc1c(C(=O)NN2CCCCCC2)nn(-c2ccccc2Cl)c1-c1ccc(Cl)cc1 | 9.28 | – | –
N#CCc1c(C(=O)N[C@H]2c3ccccc3C[C@H]2O)nn(-c2ccccc2Cl)c1-c1ccc(Cl)cc1 (single isomer, unassigned) | 8.77 | – | –
N#CCc1c(C(=O)NC2CCCCC2)nn(-c2ccccc2Cl)c1-c1ccc(Cl)cc1 | 8.72 | – | 3.5
N#CCc1c(C(=O)N2Cc3ccc(Br)cc3C2)nn(-c2ccccc2Cl)c1-c1ccc(Cl)cc1 | 9.66 | – | –
N#CCc1c(C(=O)N2CCC(c3ccccc3C(=O)O)CC2)nn(-c2ccccc2Cl)c1-c1ccc(Cl)cc1 | 5.55 | – | –
N#CCc1c(C(=O)N2CCc3ccccc3C2)nn(-c2ccccc2Cl)c1-c1ccc(Cl)cc1 | 8.24 | – | –
N#CCc1c(C(=O)NC(Cc2ccccc2)C(=O)O)nn(-c2ccccc2Cl)c1-c1ccc(Cl)cc1 (stereo not drawn) | 5.35 | – | –
N#CCc1c(C(=O)N2CCC(c3ccc(F)cc3)CC2)nn(-c2ccccc2Cl)c1-c1ccc(Cl)cc1 | 9.00 | – | –
N#CCc1c(C(=O)NN2CCCCC2)nn(-c2ccccc2Cl)c1-c1ccc(Cl)cc1 | 8.12 | – | 3.6
N#CCc1c(C(=O)N2CCN(c3ncccn3)CC2)nn(-c2ccccc2Cl)c1-c1ccc(Cl)cc1 | 8.42 | – | –
COC(=O)C(Cc1ccccc1)NC(=O)c1nn(-c2ccccc2Cl)c(-c2ccc(Cl)cc2)c1CC#N (stereo not drawn) | 8.92 | – | –
CS(=O)(=O)N1CCC(NC(=O)c2nn(-c3ccccc3Cl)c(-c3ccc(Cl)cc3)c2CC#N)CC1 | 7.51 | – | –

The next lines start with the values.

pIC50 (Cannabinoid receptor 1 [1]) | pIC50 (Cannabinoid receptor 1 [2]) | logD [3] | SMILES
8.24 | 8.92 | 4.4 | N#CCc1c(C(=O)NCc2ccc(Br)cc2)nn(-c2ccccc2Cl)c1-c1ccc(Cl)cc1
8.38 | – | 3.8 | N#CCc1c(C(=O)NCc2ccc(C#N)cc2)nn(-c2ccccc2Cl)c1-c1ccc(Cl)cc1
9.15 | – | 4.4 | N#CCc1c(C(=O)NCc2ccc(F)c(Br)c2)nn(-c2ccccc2Cl)c1-c1ccc(Cl)cc1
7.85 | – | – | N#CCc1c(C(=O)Nc2ccc(C(F)(F)F)nc2)nn(-c2ccccc2Cl)c1-c1ccc(Cl)cc1
9.29 | – | 4.5 | N#CCc1c(C(=O)NCc2ccc(Br)cc2F)nn(-c2ccccc2Cl)c1-c1ccc(Cl)cc1
7.74 | – | 4.4 | N#CCc1c(C(=O)Nc2cccnc2Cl)nn(-c2ccccc2Cl)c1-c1ccc(Cl)cc1
7.24 | – | 3.3 | N#CCc1c(C(=O)Nc2cccnc2)nn(-c2ccccc2Cl)c1-c1ccc(Cl)cc1
8.80 | – | – | C[C@H]1CC[C@H](NC(=O)c2nn(-c3ccccc3Cl)c(-c3ccc(Cl)cc3)c2CC#N)CC1
5.95 | – | 2.9 | N#CCc1c(C(=O)NCCN2CCCCC2)nn(-c2ccccc2Cl)c1-c1ccc(Cl)cc1
8.24 | – | – | CCC(CC)NC(=O)c1nn(-c2ccccc2Cl)c(-c2ccc(Cl)cc2)c1CC#N
8.15 | – | 4.6 | N#CCc1c(C(=O)NCc2c(Cl)cccc2Cl)nn(-c2ccccc2Cl)c1-c1ccc(Cl)cc1
8.80 | – | 4.6 | N#CCc1c(C(=O)NCc2ccc(Cl)cc2Cl)nn(-c2ccccc2Cl)c1-c1ccc(Cl)cc1
7.96 | – | 4.2 | N#CCc1c(C(=O)Nc2ccc(F)cc2)nn(-c2ccccc2Cl)c1-c1ccc(Cl)cc1
8.92 | – | 4.4 | N#CCc1c(C(=O)NCc2ccc(Cl)cc2)nn(-c2ccccc2Cl)c1-c1ccc(Cl)cc1
7.80 | – | – | N#CCc1c(C(=O)NCCc2ccccc2)nn(-c2ccccc2Cl)c1-c1ccc(Cl)cc1
8.39 | – | 4.1 | N#CCc1c(C(=O)NCc2ccccc2F)nn(-c2ccccc2Cl)c1-c1ccc(Cl)cc1
8.68 | – | 4.1 | N#CCc1c(C(=O)NCc2ccc(F)cc2)nn(-c2ccccc2Cl)c1-c1ccc(Cl)cc1
5.20 | – | – | CC(C)C(NC(=O)c1nn(-c2ccccc2Cl)c(-c2ccc(Cl)cc2)c1CC#N)C(=O)O (stereo not drawn)
7.15 | – | – | N#CCc1c(C(=O)NN2CCOCC2)nn(-c2ccccc2Cl)c1-c1ccc(Cl)cc1
7.26 | – | 3.8 | N#CCc1ccc(NC(=O)c2nn(-c3ccccc3Cl)c(-c3ccc(Cl)cc3)c2CC#N)cc1
7.72 | – | 4 | N#CCc1c(C(=O)Nc2cnc3ccccc3c2)nn(-c2ccccc2Cl)c1-c1ccc(Cl)cc1
7.82 | – | – | Cc1cc(CNC(=O)c2nn(-c3ccccc3Cl)c(-c3ccc(Cl)cc3)c2CC#N)no1
8.59 | – | 4.4 | N#CCc1c(C(=O)NCc2cccc(Cl)c2)nn(-c2ccccc2Cl)c1-c1ccc(Cl)cc1
